NR2E3 ag-1: NR2E3 (human) agonism | actives 0.12% (n = 320,000) | GST-NR2E3/biotin-RetCOR TR-FRET, 1536-well | inhibition of corepressor binding, % at 4.78 µM | Q9Y5X4;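 active = percent inhibition above the cutoff of mean plus 3 SD of all tested compounds, set per screening campaign, cut at about 20% in these data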;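 note: 0% = DMSO wells and 100% = biotin wells as full block of FRET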
Target sequence (Q9Y5X4 whole entry, looked up): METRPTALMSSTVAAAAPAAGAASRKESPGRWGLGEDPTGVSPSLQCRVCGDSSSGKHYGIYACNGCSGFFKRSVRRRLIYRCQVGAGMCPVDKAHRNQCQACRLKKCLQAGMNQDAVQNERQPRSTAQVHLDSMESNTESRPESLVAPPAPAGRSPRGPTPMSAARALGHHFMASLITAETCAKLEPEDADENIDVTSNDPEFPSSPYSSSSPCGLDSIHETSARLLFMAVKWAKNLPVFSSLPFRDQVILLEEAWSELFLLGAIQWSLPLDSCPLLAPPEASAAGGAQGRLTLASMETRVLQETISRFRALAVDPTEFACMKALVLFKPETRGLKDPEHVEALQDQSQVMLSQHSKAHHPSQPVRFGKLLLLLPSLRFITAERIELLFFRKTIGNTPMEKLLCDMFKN
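Format: 1536-well format; test system: GST-NR2E3 and biotin-RetCOR proteins; read-out basis: percent inhibition of TR-FRET ratio; timing: 5 h incubation at 4 °C; detection: time-resolved FRET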
NR2E3 ag-2: agonists of human NR2E3 nuclear receptor; Q9Y5X4; CHO-S Gal4-NCOR/VP16-NR2E3 two-hybrid, luciferase; inhibition of corepressor binding, % at 3.98 µM; actives 0.35% (n = 360,000); AID 602229;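 active = inhibition above the mean of all tested compounds plus 3 SD, cut at about 70% in these data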;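 note: 0% = DMSO with NR2E3 transfected cells and 100% = cells lacking NR2E3 construct; higher means lower luciferase signal from less NR2E3 corepressor binding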
NR1D1 modulator: modulates human Rev-erb alpha binding to DNA; activity, % at 10 µM; actives 0.79% (n = 370,000); P20393; Rev-erbα–FITC-DNA binding, fluorescence polarization, 90 min;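 active = activity above about 14%, limit read from the data; passing the limit was not always enough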;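 note: 0% = DMSO wells with 35 nM protein and 100% = DMSO wells with 750 nM protein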
PG9 Ab binder: binds the HIV-1 gp120 antibody PG9. TR-FRET gp120-PG9 antibody binding. inhibition, % at 6.7 µM. actives 0.43% (n = 360,000). AID 624416; in the data active = inhibition above about 8.5%
PG9 binder conf: PG9 antibody binding, confirmed; TR-FRET PG9 antibody binding, biochemical; actives 90% (n = 1,500); shares compounds with PG9 Ab binder; AID 651571; inhibition, % at 6.7 µM; in the data active = inhibition above about 9%
PGV04 counter: counter-screen for PG9 binders: binding control antibody PGV04; shares compounds with PG9 Ab binder; TR-FRET PGV04 antibody-gp120 binding, biochemical; inhibition, % at 6.7 µM; actives 95% (n = 1,500); in the data active = inhibition above about 9.5%
PG9 bind DR: PG9 antibody binding, dose response; shares compounds with PG9 Ab binder; TR-FRET PG9 antibody-gp120 binding inhibition; IC50, µM; 95 tested, under 10 active; in the data active = IC50 below about 10 µM
PGV04 DR counter: binds control antibody PGV04 in PG9 counter-screen | shares compounds with PG9 Ab binder | TR-FRET binding to control antibody PGV04 | IC50, µM | actives 20% (n = 95) | AID 651937
PG126 binding DR: binds control antibody PG126 in PG9 counter-screen; actives 20% (n = 95); shares compounds with PG9 Ab binder; IC50, µM; TR-FRET binding to antibody PG126, counterscreen
Starred values were filed as active, the others as inactive; i = inactive; . = not tested or not shown. A selection: hits, their analogues and other compounds. The true share with any hit is near 1.5%. Cut-off read from the data, not from the text of the source, unless noted: active = IC50 below about 9 µM; inactive = the rest.

SMILES	NR2E3 ag-1	NR2E3 ag-2	NR1D1 modulator	PG9 Ab binder	PG9 binder conf	PGV04 counter	others
Cn1c(/C=C/c2ccc(Br)cc2)nc2ccccc2c1=O	0.5	-67.2	14.3	45.5*	14.9*	28.8*
CCN(CCCNC(=O)CCn1c(=S)[nH]c2cc3c(cc2c1=O)OCO3)c1cccc(C)c1	2.8	13.2	-0.9	10.1*	11.6*	14.2*
CSc1ccccc1-c1nnc(-c2ccc(Cl)cc2Cl)o1	3.4	-74.8	13.4	1.3	.	.
CCn1c(/C=C/c2cc[n+](C)cc2)nc2ccccc21	4.3	-34.7	4.7	12.6*	14.2*	15.8*
O=C(CCCCCn1c(=S)[nH]c2cc3c(cc2c1=O)OCO3)NCCc1ccccc1	14.1	-2.9	18.1	19.9*	17.5*	24.0*
CCOC(=O)[C@]12CCCCC/C=C\1N(Cc1ccc(OC)cc1)C(=O)[C@H]2CC(=O)N1CCCCC1	.	.	4.5	.	.	.
C[C@H](CO)N1C[C@H](C)[C@@H](CN(C)Cc2ccccc2)Oc2c(NS(=O)(=O)c3ccc(F)cc3)cccc2C1=O	.	-38.7	-4.5	11.4*	30.7*	47.2*
CCOC(=O)c1sc(=NC(=O)c2ccccc2Br)n(C)c1C	3.0	-158.8	7.6	14.8*	21.9*	44.5*
CCOC(=O)c1c(C)nc(C)c(C(=O)OCC)c1-c1ccc(OC)cc1	0.2	-16.5	0.9	-0.9	.	.
Cn1cc(CNC(=O)c2cc(-c3ccccc3)nc3ccc(Br)cc23)cn1	16.3	-16.8	12.7	11.0*	13.5*	20.2*
CCCCNC(=O)c1ccc(N2CCOCC2)c(NS(=O)(=O)c2ccc(OC)cc2)c1	0.7	-7.8	3.3	-3.3	.	.
C=CCN1C(=O)[C@@H](CC(=O)N2CCCCC2)[C@]2(C(=O)OC)CCCCC=C12	.	.	-2.4	.	.	.
COc1ccc(-c2nc3c(C)cc(Br)cn3c2CC(C)(C)C)cc1OC	.	4.4	-2.8	22.2*	25.3*	39.6*
CC(C)C(=O)N1CC[C@H]2[C@H](CCCN2Cc2ccc(F)cc2)C1	.	.	-1.6	.	.	.
Cn1c(CNC(=O)C2CCCCC2)cc2cc(Cl)ccc21	7.0	-30.1	4.7	19.5*	22.3*	34.2*
COc1cccc(-n2c(=O)[nH]cc(C(=O)Nc3ccc4c(c3)OCCO4)c2=O)c1	0.7	10.8	3.4	28.9*	7.3	8.6
NS(=O)(=O)c1ccc(NC(=O)COC(=O)c2cn(-c3ccccc3)nc2-c2ccc(F)cc2)cc1	4.7	11.1	4.0	9.0*	16.4*	24.3*
NCCNC(=O)c1c(O)c2cccc3c2n(c1=O)CCC3	.	-60.5	-5.2	1.0	.	.
COc1ccc(-n2c(SCC(=O)N(CC(C)C)CC(C)C)nnc2-c2ccncc2)cc1	.	.	-4.7	.	.	.
CCOc1ccccc1-c1n[nH]c(=S)o1	6.1	-8.4	-3.2	10.6*	13.7*	19.2*
Cc1ccc(Cn2cc(S(=O)(=O)c3ccc(Cl)cc3)c(=O)c3cc(F)ccc32)cc1	3.5	-9.3	0.4	8.7*	12.1*	21.2*
COc1ccc(-c2nnc(NC(=O)c3cccs3)s2)c(OC)c1	-2.6	-16.1	3.5	0.2	.	.
CC(C)C(NC(=O)[C@H](Cc1ccccc1)NC(=O)OCc1ccccc1)P(=O)(O)OC(Cc1ccccc1)C(=O)O (stereo not given in full)	.	.	-6.5	.	.	.
FC(F)(F)c1cccc(Sc2cc(C(F)(F)F)nc(-c3ccccn3)n2)c1	0.3	-2.7	-2.3	3.6	.	.
O=C(CSc1nnc(-c2cccs2)o1)OC1CCCCC1	2.7	-2.5	1.1	-3.0	.	.
SMILES	NR2E3 ag-1	NR2E3 ag-2	NR1D1 modulator	PG9 Ab binder	PG9 binder conf	PGV04 counter	others
Cc1cccc(NC(=O)c2cnn3ccccc23)c1C	-1.0	-80.4	-2.9	11.2*	0.9	3.6
COc1cc(OC)cc(C(=O)Nc2sc3c(c2C(N)=O)CCC3)c1	2.9	-51.9	13.4	50.1*	17.7*	31.2*
Cc1cc(OC(=O)c2cc(Cl)ccc2Cl)c([N+](=O)[O-])c(=O)[nH]1	-0.9	-13.3	3.7	30.3*	7.5	11.2*
CCC(C)(C)NC(=S)Nc1ccc(-c2nc3ccc(C)cc3s2)cc1	3.2	-139.4	-5.1	11.3*	10.2*	23.5*
COC(=O)[C@@]12CCCN1[C@H](c1ccc(-c3ccc(C(C)=O)cc3)c(OC)c1)[C@H]1C(=O)N(C)C(=O)[C@H]12	-1.6	-15.7	3.3	1.9	.	.
CC(CCc1ccccc1)NC(=S)NC(=O)c1ccco1 (stereo not given)	-2.6	11.2	5.8	-5.2	.	.
O=C(Nc1cccc(Cl)c1)O[C@@H]1CC[C@@]23CCCN2C(=O)CCC[C@H]3C1	.	.	-3.8	.	.	.
CCn1c(=O)n2n(c1=O)[C@H]1C[N+](Cc3ccc4c(c3)OCO4)=C(N)NC1=C(C)C2	.	.	9.1	.	.	.
Cc1ccc2c(Cl)c(C(=O)Nc3ccc4c(c3)OCO4)sc2c1	-5.9	-69.2	11.0	14.4*	26.4*	52.8*
O=C(Cn1c(=O)c2cccn2c2ccccc21)NCCc1ccccc1	10.0	14.7	6.7	10.6*	19.1*	27.4*
CCCC1CCC2(CC1)CCC2OC(=S)Nc1ccccc1Br (stereo not given)	.	.	2.2	.	.	.
Cc1csc(NC(=O)COc2ccc3c(C)cc(=O)oc3c2)n1	-42.1	-14.6	-8.2	15.4*	20.5*	29.7*
Cc1cccc(-n2c(-c3ccco3)n[nH]c2=S)c1	4.5	-18.8	-0.1	13.6*	17.0*	19.5*
Cc1ccc(C(=O)Nc2nnc(COc3ccccc3)s2)cc1	14.3	-29.6	6.0	25.4*	33.5*	39.1*
COc1cccc(OCc2nn3c(=O)c(-c4ccccc4)nnc3s2)c1	.	-32.9	17.7	12.3*	19.4*	34.5*
COc1ccc(S(=O)(=O)Nc2ccccn2)cc1	2.5	-3.8	4.7	-2.0	.	.
COc1ccccc1NC(C)=O	-1.8	1.2	-3.2	11.7*	6.5	8.0
COc1cccc(NC(=O)CSc2nc3scc(C)c3c(=O)[nH]2)c1	3.1	-13.7	7.6	25.7*	28.9*	43.0*
COc1ccc(C(=O)NCCNc2nc3c(C)cccc3cc2C#N)cc1	0.8	-9.7	1.4	0.5	.	.
COc1ccccc1CCNC(=O)c1cc(-c2ccccn2)nc2ccccc12	.	-7.9	11.7	27.0*	22.1*	31.8*
Cc1cc(C)c2nc(-c3ccccn3)cc(C(=O)NCCc3ccc(S(N)(=O)=O)cc3)c2c1	-6.2	-13.4	8.1	29.9*	23.4*	39.9*

Compound activity (PubChem)
